# Results of several laboratories.
# Medium: plasma
# Route: oral
Compound,host,dose,setting,Vd/F
C[C@@H](c1ccc2nccn2c1)n1nnc2ncc(-c3cnn(C)c3)nc21,human,600 mg,,506 L
c1cnc2ccc(Nc3nc(NC4CC4)c4nc[nH]c4n3)cc2c1,human,100 mg/m²,patients,163 L
COC(=O)N[C@@H](C)CNc1nccc(-c2cn(C(C)C)nc2-c2cc(Cl)cc(NS(C)(=O)=O)c2F)n1,human,50 mg,single dose,260 L
CC(C)(C)OC[C@@H]1C(=O)NCCN1C(=O)C[C@H](N)Cc1cc(F)c(F)cc1F,male human,5 mg,"multiple doses, steady state",1960 L
C[C@@]1(c2cc(NC(=O)c3ccc(C#N)cn3)ccc2F)C=CSC(N)=N1,human,30 mg,single dose,276 L
CO[C@H]1CC[C@H](N2C(=O)CNc3ncc(-c4ccc(C(C)(C)O)nc4)nc32)CC1,human,60 mg,patients,236 L
COc1ccc([C@@H]2CN(C(=O)[C@@H](O)CO)C[C@@]2(C)[C@@H](C)O)cc1OC1CN(c2ccc(C)cn2)C1,human,0.5 mg,"single dose, healthy volunteers",40.7 L
COc1cc(C(=O)NC2CCN(C)CC2)c(F)cc1Nc1ncc(C(F)(F)F)c(Oc2cccc3c2C(=O)N(C)C3)n1,human,100 mg,"single dose, patients",236 L
N#CN1C[C@H](n2nc(-c3ccc(Oc4ccc(Cl)cn4)cc3)c(C(N)=O)c2N)CCC12CC2,human,600 mg,fed,1230 L
CC(C)(Sc1ccncc1-c1ccc(C#N)c2ccccc12)C(=O)O,male human,20 mg,"single dose, fed, healthy volunteers",531 L
CCOc1cc2ncc(C#N)c(Nc3ccc(OCc4ccccn4)c(Cl)c3)c2cc1NC(=O)/C=C/[C@H]1CCCN1C,human,80 mg,single dose,4110 L
Cc1cc(Nc2cc(N3CCN(C)CC3)nc(/C=C/c3ccccc3)n2)n[nH]1,human,200 mg/m²,patients,2280 L
